Source: ChEMBL document CHEMBL5724801, “EUbOPEN Chemogenomics Library - Multiplex” (2024)
Where “and” joins values, the source holds several entries; their conditions need not be identical. Equal values may be shown once.

These compounds were tested on HEK-293T (assay: Multiplex assay against HEK293T). Settings: human, 12 h, 1 µM, compound concentration 1 uM.
Assay type: toxicity, cell-based
Summary of the method: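 With compound added, live cells were imaged on a CQ1 microscope at 37°C and 5% CO2; staining with Hoechst33342, BioTracker Green Microtubule Cytoskeleton Dye, MitoTracker Red and Annexin V Alexa Fluor 680 had been done at seeding. The CellPathfinder machine-learning gating scheme split cells into Hoechst high-intensity objects or normal cells, normal cells into healthy, pyknosed or fragmented nuclei, and pyknosed cells into mitotic or apoptotic. The tubulin, mitochondrial-mass and membrane-permeability phenotypes are per cents of healthy-nucleus cells.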

SMILES | Population Apoptotic (%) | Population Fragmented Nuclei (%) | Population Healthy Nuclei (%) | Population Hoechst High Intensity Objects (%) | Population Membrane Permeable-Phenotype (%) | Population Mitotic Cells (%) | Population Normal (%) | Population Pyknosed Nuclei (%) | Population Tubulin-Different-Phenotype (%) | Total Cell Count
COC[C@@H](CC(C)C)NC1=N/C(=C\c2ccc3ncsc3c2)C(=O)N1C | 13.64% and 37.5% | 6.45% and 8% | 58.06% and 23.43% | 0.8% and 0% | 0.69% and 2.44% | 86.36% and 62.5% | 99.2% and 100% | 35.48% and 68.57% | 6.94% and 14.63% | 250 and 175
O=C(NCc1cccc(O)c1)Nc1nc(-c2ccncc2)cs1 | 7.14% and 10.34% | 2.92% and 3.91% | 52.8% and 28.12% | 0.24% and 0% | 0.92% and 0% | 92.86% and 89.66% | 99.76% and 100% | 44.28% and 67.97% | – | –
CCCCCC(O)/C=C/[C@H]1C(=O)CC(O)C1C/C=C\CCCC(=O)O (some centres not stated) | 29% and 39% | 8% and 7% | 80% and 83% | 8% and 6% | 0% | 70% and 60% | 91% and 93% | 11% and 9% | 23% and 20% | 409 and 383
Cc1cc(C)c(NC(=O)C2CC3CCC2C3)c(C)c1 (configuration not stated) | 10.42% and 11.4% | 4.2% and 7.23% | 55.46% and 24.1% | 0.83% and 0% | 0.51% and 2.5% | 89.58% and 88.6% | 99.17% and 100% | 40.34% and 68.67% | – | 360 and 166

Same assay, conditions: human, 12 h, 1 µM, compound concentration 1 uM

SMILES | Population Mitochondria Different-Phenotype (%)
O=C(NCc1cccc(O)c1)Nc1nc(-c2ccncc2)cs1 | 22.12% and 19.44%
CCCCCC(O)/C=C/[C@H]1C(=O)CC(O)C1C/C=C\CCCC(=O)O (some centres not stated) | 44% and 56%
Cc1cc(C)c(NC(=O)C2CC3CCC2C3)c(C)c1 (configuration not stated) | 38.89% and 22.5%

Same assay, conditions: human, 12 h, 10 µM, compound concentration 10 uM

SMILES | Population Apoptotic (%) | Population Fragmented Nuclei (%) | Population Healthy Nuclei (%) | Population Hoechst High Intensity Objects (%) | Population Membrane Permeable-Phenotype (%) | Population Mitochondria Different-Phenotype (%) | Population Mitotic Cells (%) | Population Normal (%) | Population Pyknosed Nuclei (%) | Population Tubulin-Different-Phenotype (%)
COC[C@@H](CC(C)C)NC1=N/C(=C\c2ccc3ncsc3c2)C(=O)N1C | 25.51% and 35.09% | 88.19% and 92.28% | 3.54% and 1.77% | 4.51% and 10.38% | 0% and 5.88% | 0% | 74.49% and 64.91% | 95.49% and 89.62% | 8.27% and 5.95% | 16.67% and 5.88%
O=C(NCc1cccc(O)c1)Nc1nc(-c2ccncc2)cs1 | 7.43% and 12.61% | 2.74% and 5.1% | 52.13% and 34.18% | 0% | 4.09% and 0% | 19.88% and 13.43% | 92.57% and 87.39% | 100% | 45.12% and 60.71% | –
CCCCCC(O)/C=C/[C@H]1C(=O)CC(O)C1C/C=C\CCCC(=O)O (some centres not stated) | 48% and 54% | 6% | 79% and 77% | 9% and 7% | 0% | 48% and 59% | 51% and 46% | 90% and 92% | 14% and 15% | 31% and 25%
Cc1cc(C)c(NC(=O)C2CC3CCC2C3)c(C)c1 (configuration not stated) | 15.2% | 3.72% and 4.14% | 44.63% and 21.89% | 0.82% and 0% | 0.93% and 2.7% | 32.41% and 16.22% | 84.8% | 99.18% and 100% | 51.65% and 73.96% | –

Same assay, conditions: human, 12 h, 10 µM, compound concentration 10 uM

SMILES | Total Cell Count
COC[C@@H](CC(C)C)NC1=N/C(=C\c2ccc3ncsc3c2)C(=O)N1C | 1241 and 1069
O=C(NCc1cccc(O)c1)Nc1nc(-c2ccncc2)cs1 | 328 and 196
CCCCCC(O)/C=C/[C@H]1C(=O)CC(O)C1C/C=C\CCCC(=O)O (some centres not stated) | 409 and 343
Cc1cc(C)c(NC(=O)C2CC3CCC2C3)c(C)c1 (configuration not stated) | 244 and 169

Same assay, conditions: human, 24 h, 1 µM, compound concentration 1 uM

SMILES | Population Apoptotic (%) | Population Fragmented Nuclei (%) | Population Healthy Nuclei (%) | Population Hoechst High Intensity Objects (%) | Population Membrane Permeable-Phenotype (%) | Population Mitochondria Different-Phenotype (%) | Population Mitotic Cells (%) | Population Normal (%) | Population Tubulin-Different-Phenotype (%) | Total Cell Count
COC[C@@H](CC(C)C)NC1=N/C(=C\c2ccc3ncsc3c2)C(=O)N1C | 46.3% and 34.07% | 6.23% and 6.63% | 76.07% and 38.55% | 2.87% and 1.19% | 0.43% and 1.56% | 19.83% and 7.81% | 53.7% and 65.93% | 97.13% and 98.81% | 19.4% and 12.5% | 314 and 168
O=C(NCc1cccc(O)c1)Nc1nc(-c2ccncc2)cs1 | 13.54% and 22% | 2.1% and 4.17% | 77.73% and 54.17% | 0% | 0.54% and 0% | 3.78% and 6.15% | 86.46% and 78% | 100% | 3.51% and 9.23% | –
CCCCCC(O)/C=C/[C@H]1C(=O)CC(O)C1C/C=C\CCCC(=O)O (some centres not stated) | 40% and 44% | 8% and 7% | 83% and 84% | 3% and 7% | 1% and 0% | 22% and 41% | 59% and 55% | 96% and 92% | 11% and 14% | 611 and 492
Cc1cc(C)c(NC(=O)C2CC3CCC2C3)c(C)c1 (configuration not stated) | 14.08% and 10% | 1.7% and 6.43% | 74.19% and 29.24% | 0% | 1.6% and 0% | – | 85.92% and 90% | 100% | 17.39% and 0% | –

Same assay, conditions: human, 24 h, 1 µM, compound concentration 1 uM

SMILES | Population Pyknosed Nuclei (%)
O=C(NCc1cccc(O)c1)Nc1nc(-c2ccncc2)cs1 | 20.17% and 41.67%
CCCCCC(O)/C=C/[C@H]1C(=O)CC(O)C1C/C=C\CCCC(=O)O (some centres not stated) | 8% and 7%
Cc1cc(C)c(NC(=O)C2CC3CCC2C3)c(C)c1 (configuration not stated) | 24.11% and 64.33%

Same assay, conditions: human, 24 h, 10 µM, compound concentration 10 uM

SMILES | Population Apoptotic (%) | Population Fragmented Nuclei (%) | Population Healthy Nuclei (%) | Population Hoechst High Intensity Objects (%) | Population Membrane Permeable-Phenotype (%) | Population Mitochondria Different-Phenotype (%) | Population Mitotic Cells (%) | Population Normal (%) | Population Pyknosed Nuclei (%) | Population Tubulin-Different-Phenotype (%)
COC[C@@H](CC(C)C)NC1=N/C(=C\c2ccc3ncsc3c2)C(=O)N1C | 41.88% and 34.04% | 84.82% and 94.42% | 4.67% and 1.42% | 5.28% and 8.58% | 9.62% and 0% | 5.77% and 0% | 58.12% and 65.96% | 94.72% and 91.42% | 10.51% and 4.16% | 15.38% and 0%
O=C(NCc1cccc(O)c1)Nc1nc(-c2ccncc2)cs1 | 12.64% and 13.27% | 3.74% | 72.99% and 50.47% | 0% and 0.93% | 1.1% and 0% | 5.86% and 10.19% | 87.36% and 86.73% | 100% and 99.07% | 23.26% and 45.79% | 5.86% and 3.7%
CCCCCC(O)/C=C/[C@H]1C(=O)CC(O)C1C/C=C\CCCC(=O)O (some centres not stated) | 27% and 44% | 10% and 9% | 75% and 77% | 4% and 9% | 0% | 29% and 50% | 72% and 55% | 95% and 90% | 13% | 16% and 21%
Cc1cc(C)c(NC(=O)C2CC3CCC2C3)c(C)c1 (configuration not stated) | 17.76% and 15.52% | 1.69% and 2.58% | 72.53% and 37.63% | 0% | 0.33% and 1.37% | 17.61% and 20.55% | 82.24% and 84.48% | 100% | 25.78% and 59.79% | 14.95% and 10.96%

Same assay, conditions: human, 24 h, 10 µM, compound concentration 10 uM

SMILES | Total Cell Count
COC[C@@H](CC(C)C)NC1=N/C(=C\c2ccc3ncsc3c2)C(=O)N1C | 1175 and 1236
O=C(NCc1cccc(O)c1)Nc1nc(-c2ccncc2)cs1 | 374 and 216
CCCCCC(O)/C=C/[C@H]1C(=O)CC(O)C1C/C=C\CCCC(=O)O (some centres not stated) | 523 and 388
Cc1cc(C)c(NC(=O)C2CC3CCC2C3)c(C)c1 (configuration not stated) | 415 and 194

Same assay, conditions: human, 48 h, 1 µM, compound concentration 1 uM

SMILES | Population Apoptotic (%) | Population Fragmented Nuclei (%) | Population Healthy Nuclei (%) | Population Hoechst High Intensity Objects (%) | Population Membrane Permeable-Phenotype (%) | Population Mitochondria Different-Phenotype (%) | Population Mitotic Cells (%) | Population Normal (%) | Population Pyknosed Nuclei (%) | Population Tubulin-Different-Phenotype (%)
COC[C@@H](CC(C)C)NC1=N/C(=C\c2ccc3ncsc3c2)C(=O)N1C | 43.33% and 39.58% | 10.02% and 10.37% | 83.97% and 54.07% | 2.16% and 8.16% | 3.34% and 1.37% | 36.28% and 26.03% | 56.67% and 60.42% | 97.84% and 91.84% | – | –
O=C(NCc1cccc(O)c1)Nc1nc(-c2ccncc2)cs1 | 17.39% and 25% | 2.27% and 10.14% | 86.57% and 68.24% | 0.16% and 0.67% | 5.42% and 4.95% | 14.95% and 15.84% | 82.61% and 75% | 99.84% and 99.33% | 11.17% and 21.62% | –
CCCCCC(O)/C=C/[C@H]1C(=O)CC(O)C1C/C=C\CCCC(=O)O (some centres not stated) | 29% and 30% | 12% and 13% | 79% and 81% | 1% and 3% | 1% and 2% | 20% and 19% | 70% and 69% | 98% and 96% | 7% and 5% | 8% and 7%
Cc1cc(C)c(NC(=O)C2CC3CCC2C3)c(C)c1 (configuration not stated) | 8.16% and 13.89% | 2.91% and 1.03% | 86.66% and 62.05% | 0% and 1.52% | 4.67% and 2.48% | 12.37% and 24.79% | 91.84% and 86.11% | 100% and 98.48% | – | –

Same assay, conditions: human, 48 h, 1 µM, compound concentration 1 uM

SMILES | Total Cell Count
CCCCCC(O)/C=C/[C@H]1C(=O)CC(O)C1C/C=C\CCCC(=O)O (some centres not stated) | 864 and 775

Same assay, conditions: human, 48 h, 10 µM, compound concentration 10 uM

SMILES | Population Fragmented Nuclei (%) | Population Healthy Nuclei (%) | Population Hoechst High Intensity Objects (%) | Population Membrane Permeable-Phenotype (%) | Population Mitochondria Different-Phenotype (%) | Population Normal (%) | Population Pyknosed Nuclei (%) | Population Tubulin-Different-Phenotype (%) | Total Cell Count | Population Apoptotic (%)
COC[C@@H](CC(C)C)NC1=N/C(=C\c2ccc3ncsc3c2)C(=O)N1C | 90.84% and 92.95% | 2.22% and 3.18% | 6.5% and 11.42% | 6.67% and 0% | 23.33% and 0% | 93.5% and 88.58% | 6.95% and 3.87% | 10% and 2.38% | 1447 and 1489 | –
O=C(NCc1cccc(O)c1)Nc1nc(-c2ccncc2)cs1 | 4.16% and 5.49% | 85.07% and 70.04% | 0.19% and 0% | 4% and 0.6% | 19.78% and 24.1% | 99.81% and 100% | 10.78% and 24.47% | 0.89% and 5.42% | 530 and 237 | 22.81% and 34.48%
CCCCCC(O)/C=C/[C@H]1C(=O)CC(O)C1C/C=C\CCCC(=O)O (some centres not stated) | 12% and 10% | 79% and 80% | 1% and 3% | 0% | 17% and 26% | 98% and 96% | 8% | 7% and 8% | 815 and 544 | 22% and 51%
Cc1cc(C)c(NC(=O)C2CC3CCC2C3)c(C)c1 (configuration not stated) | 2.94% and 2.43% | 84.08% and 71.26% | 0% | 4.15% and 3.98% | 20.62% and 28.98% | 100% | 12.98% and 26.32% | – | – | 9.24% and 23.08%

Same assay, conditions: human, 48 h, 10 µM, compound concentration 10 uM

SMILES | Population Mitotic Cells (%)
O=C(NCc1cccc(O)c1)Nc1nc(-c2ccncc2)cs1 | 77.19% and 65.52%
CCCCCC(O)/C=C/[C@H]1C(=O)CC(O)C1C/C=C\CCCC(=O)O (some centres not stated) | 77% and 48%
Cc1cc(C)c(NC(=O)C2CC3CCC2C3)c(C)c1 (configuration not stated) | 90.76% and 76.92%
